Measured values of several laboratories.
Each line is one published result; the experiments were not run side by side.
Target: Amine oxidase [flavin-containing] B (MAOB, Homo sapiens, UniProt P27338)
Effect on: enzyme activity
Mode: inhibitor
Residues used in one study (P27338 1-520): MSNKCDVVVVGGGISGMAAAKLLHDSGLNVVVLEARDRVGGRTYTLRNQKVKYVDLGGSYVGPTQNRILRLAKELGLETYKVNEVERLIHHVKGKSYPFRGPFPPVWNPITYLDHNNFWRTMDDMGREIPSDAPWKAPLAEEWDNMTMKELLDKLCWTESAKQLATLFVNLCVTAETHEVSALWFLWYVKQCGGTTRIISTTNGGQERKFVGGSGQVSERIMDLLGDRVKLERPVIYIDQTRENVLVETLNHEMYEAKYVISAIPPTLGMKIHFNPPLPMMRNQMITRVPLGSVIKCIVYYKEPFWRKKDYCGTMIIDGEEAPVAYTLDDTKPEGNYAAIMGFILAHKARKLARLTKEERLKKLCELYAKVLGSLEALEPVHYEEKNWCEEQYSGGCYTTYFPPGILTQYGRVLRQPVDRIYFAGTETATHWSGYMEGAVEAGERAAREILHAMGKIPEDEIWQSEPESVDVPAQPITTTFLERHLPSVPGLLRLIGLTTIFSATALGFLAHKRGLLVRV

SMILES | test | IC50 [µM]
c1ccc2[nH]c(-c3nc4ccccc4[nH]3)nc2c1 | fluorescence | > 30
COc1cc(/C=C/C(=O)N2CCC(Cc3ccccc3)CC2)ccc1OC1CCCCC1 | fluorescence | 0.56
O=C(O)c1cc(O)c2c(c1)C(=O)c1cc(O)cc(O)c1C2=O | – | 31.9
COc1cc(/C=C/C(=O)N2CCc3ccccc3C2)ccc1OCc1ccccc1 | fluorescence | 3.1
O=c1c(O)c(-c2ccc(O)c(O)c2)oc2cc(O)ccc12 | – | > 100
CSc1ccc(CNc2nc3ccccc3n3cnnc23)cc1 | fluorescence | 0.25
CCn1c(-c2nc3ccc(C(=O)N4CCCC(N)C4)cc3n2C)cc2ccccc21 (stereo not shown) | – | 20
COC(=O)c1ccc(C(=O)OC)c(NC(=O)c2cc(Cl)ccc2O)c1 | – | > 1
C#CCOc1ccc(/C=C/C(=O)N2CCc3ccccc3C2)cc1OC | fluorescence | 0.54
O=c1[nH]c(-c2ccccc2)cnc1-c1ccccc1 | fluorescence | 0.14
O=c1cc(-c2ccc(O)cc2)oc2c([C@@H]3O[C@H](CO)[C@@H](O)[C@H](O)[C@H]3O)c(O)cc(O)c12 | – | 34.1
COc1ccc(/C=C/C(=O)N2CCc3ccccc3C2)cc1OC | fluorescence | 0.73
O=c1cc(-c2ccc(O)cc2)oc2cc(O)c([C@@H]3O[C@H](CO)[C@@H](O)[C@H](O)[C@H]3O)c(O)c12 | – | 23.2
O=C(Nc1ccc(OC(F)(F)F)cc1)c1cc(Cl)ccc1O | – | 0.128
O=c1cc(-c2ccc(O)cc2)oc2c([C@@H]3O[C@H](CO)[C@@H](O)[C@H](O)[C@H]3O)c(O)c([C@@H]3O[C@H](CO)[C@@H](O)[C@H](O)[C@H]3O)c(O)c12 | – | 43.3
Nc1nn(-c2ccccc2)nc1C(=O)O | fluorescence | > 10
